Activity calls are given as the source filed them. No cut-off for these calls is given here.
Key:
[1] = molecular target: T1, Sialidase-3 (Homo sapiens) (UniProt Q9UQ49); test: Inhibition of human NEU3 transiently transfected in HEK293 cells at 1 mM by fluorimetric analysis; assay type: cell-based
T1 sequence (whole entry): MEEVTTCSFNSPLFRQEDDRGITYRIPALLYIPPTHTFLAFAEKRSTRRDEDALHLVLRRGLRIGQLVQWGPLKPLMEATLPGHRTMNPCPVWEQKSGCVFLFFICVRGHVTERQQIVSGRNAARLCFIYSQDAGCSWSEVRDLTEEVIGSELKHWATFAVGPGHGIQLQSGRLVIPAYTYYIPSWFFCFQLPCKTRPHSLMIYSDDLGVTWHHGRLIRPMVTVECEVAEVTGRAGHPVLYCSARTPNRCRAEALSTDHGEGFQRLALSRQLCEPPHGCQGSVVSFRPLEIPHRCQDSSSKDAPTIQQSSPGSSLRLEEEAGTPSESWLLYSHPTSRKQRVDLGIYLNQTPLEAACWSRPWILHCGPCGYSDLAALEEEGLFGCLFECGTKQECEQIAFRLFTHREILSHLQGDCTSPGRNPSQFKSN
Summary of the method: (§1)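 Enzyme source was the crude supernatant of homogenates from HEK-293 cells transiently transfected with a full-length human sialidase cDNA plasmid. The reaction contained 10–20 nmol substrate (4MU-Neu5Ac) as bound sialic acid, 0.2 mg BSA, sodium acetate pH 4.6 and 0.2 mg Triton X-100. It was incubated at 37 °C for 10–30 min, and released sialic acid was quantified. Inhibitors were tested at 1 mM and reported as percent inhibition.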

[2] = molecular target: Sialidase-1 (Homo sapiens) (UniProt Q99519); test: Inhibition of human NEU1 transiently transfected in HEK293 cells at 1 mM by fluorimetric analysis; assay type: cell-based; summary of the method: as §1
[3] = molecular target: T2, Sialidase-4 (Homo sapiens) (UniProt Q8WWR8); test: Inhibition of human NEU4 transiently transfected in HEK293 cells at 1 mM by fluorimetric analysis; assay type: cell-based; summary of the method: as §1
T2 sequence (whole entry): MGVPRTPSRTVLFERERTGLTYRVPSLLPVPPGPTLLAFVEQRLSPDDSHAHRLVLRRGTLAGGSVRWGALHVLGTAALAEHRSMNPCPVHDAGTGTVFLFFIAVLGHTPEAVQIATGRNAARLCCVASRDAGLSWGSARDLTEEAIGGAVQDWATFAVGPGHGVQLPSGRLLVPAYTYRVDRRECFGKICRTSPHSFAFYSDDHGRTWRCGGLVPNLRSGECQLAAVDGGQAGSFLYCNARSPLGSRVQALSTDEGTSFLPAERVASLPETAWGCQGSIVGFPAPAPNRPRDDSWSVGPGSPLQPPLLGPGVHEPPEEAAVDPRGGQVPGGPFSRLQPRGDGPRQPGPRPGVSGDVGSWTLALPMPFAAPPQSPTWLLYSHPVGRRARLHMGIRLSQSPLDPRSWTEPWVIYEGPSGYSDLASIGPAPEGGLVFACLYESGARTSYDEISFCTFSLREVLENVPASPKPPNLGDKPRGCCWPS

[4] = molecular target: T3, Sialidase-3 (Homo sapiens, UniProt Q9UQ49); test: Inhibition of human NEU3 transiently transfected in HEK293 cells by fluorimetric analysis; assay type: cell-based
T3 sequence (Q9UQ49 whole entry): T1 sequence (whole entry)
Summary of the method: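 The sialidase was the crude supernatant of homogenized HEK-293 cells transiently transfected with full-length human NEU3 cDNA. The mixture held 10–20 nmol 4MU-Neu5Ac as bound sialic acid, 0.2 mg BSA, sodium acetate pH 4.6 and 0.2 mg Triton X-100, run at 37 °C for 10–30 min. Released sialic acid was measured, and IC50 came from nonlinear regression of concentration–inhibition curves.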

[5] = molecular target: T4, Sialidase-4 (Homo sapiens, UniProt Q8WWR8); test: Inhibition of human NEU4 transiently transfected in HEK293 cells by fluorimetric analysis
T4 sequence (Q8WWR8 whole entry): T2 sequence (whole entry)

[6] = molecular target: T3, Sialidase-3; test: Inhibition of human NEU3 transiently transfected in HEK293T cells by fluorimetric high-performance liquid chromatography; assay type: cell-based, HEK-293T
Summary of the method: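 Crude supernatant of homogenates from HEK-293 cells transiently transfected with full-length human sialidase cDNA. Reaction: 10–20 nmol substrate as bound sialic acid, 0.2 mg BSA, sodium acetate pH 4.6, 0.2 mg Triton X-100.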

inhibition [1]	inhibition [2]	inhibition [3]	IC50 [4]	IC50 [5]	IC50 [6]	Compound
inactive	inactive	< 5%				CC(=O)Nc1cc(F)c(C(=O)O)cc1NC(=O)C(C)(C)C
13%	inactive	< 5%				CCCCC(=O)Nc1cc(C(=O)O)c(F)cc1NC(C)=O
	inactive		≥ 5000 µM	≥ 5000 µM		CC(=O)Nc1cc(F)c(C(=O)O)cc1NC(=O)c1ccc(-c2ccccc2)cc1
inactive	inactive	inactive				CC(=O)Nc1cc(F)c(C(=O)O)cc1NC(=O)C1CC1
8%	inactive	10%				CC(=O)Nc1cc(F)c(C(=O)O)cc1NC(=O)c1ccc2ccccc2c1
inactive	inactive	6%				CC(=O)Nc1cc(F)c(C(=O)O)cc1NC(=O)C1CCCCC1
inactive	inactive	< 5%				CCC(CC)C(=O)Nc1cc(C(=O)O)c(F)cc1NC(C)=O
23%	inactive	8%	> 2000 µM			CC(=O)Nc1cc(F)c(C(=O)O)cc1NC(C)=O
inactive	inactive	inactive				CC(=O)Nc1cc(F)c(C(=O)O)cc1NC(=O)C1CCCC1
inactive	inactive	inactive				CC(=O)Nc1cc(F)c(C(=O)O)cc1NC(=O)c1ccccc1
inactive	inactive	< 5%				CCCC(=O)Nc1cc(C(=O)O)c(F)cc1NC(C)=O
inactive	inactive	inactive				CCC(C)C(=O)Nc1cc(C(=O)O)c(F)cc1NC(C)=O (stereo unspecified)
					60 µM	CC(=O)N[C@H]1[C@H]([C@H](O)[C@H](O)CO)OC(C(=O)O)=C[C@@H]1O [NEU5AC2EN]
inactive	inactive	11%				CC(=O)Nc1cc(F)c(C(=O)O)cc1NC(=O)C(C)C

Reference: ChEMBL document CHEMBL1152936, “Human sialidase inhibitors: design, synthesis, and biological evaluation of 4-acetamido-5-acylamido-2-fluoro benzoic acids” (Bioorg Med Chem, 2009)
